According to paper PMC4800337 (Kidney international, 2016):
Where no end group is shown, it is not given here.

Legend:
[1] = target: human CD36 (CD36-overexpressing HeLa cells) (Homo sapiens, UniProt P16671); assay: Competition with Alexa-Fluor-488 oxLDL uptake in CD36-overexpressing HeLa cells; assay type: cell-based
[2] = Liver toxicity by serum transaminases in 5/6Nx+AngII mice; assay type: in vivo, mouse; settings: mice 5/6Nx+AngII treated with 5A 5 mg/kg/day, 4 weeks
How it was run: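 C57BL/6 mice underwent 5/6 nephrectomy: left kidney resection at week −1, then right nephrectomy at week 0. Animals were kept if the resected-to-removed kidney weight ratio was 0.5–0.65. Buprenorphine was given at 0.1 mg/kg after surgery and 0.05 mg/kg at 18 h. Val5-AngII (0.75 µg/kg/min, in sterile water) and 5A (5 mg/kg/day) were infused by separate subcutaneous osmotic mini-pumps placed at right nephrectomy.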

human CD36 (CD36-overexpressing HeLa cells), sequence (P16671 whole entry): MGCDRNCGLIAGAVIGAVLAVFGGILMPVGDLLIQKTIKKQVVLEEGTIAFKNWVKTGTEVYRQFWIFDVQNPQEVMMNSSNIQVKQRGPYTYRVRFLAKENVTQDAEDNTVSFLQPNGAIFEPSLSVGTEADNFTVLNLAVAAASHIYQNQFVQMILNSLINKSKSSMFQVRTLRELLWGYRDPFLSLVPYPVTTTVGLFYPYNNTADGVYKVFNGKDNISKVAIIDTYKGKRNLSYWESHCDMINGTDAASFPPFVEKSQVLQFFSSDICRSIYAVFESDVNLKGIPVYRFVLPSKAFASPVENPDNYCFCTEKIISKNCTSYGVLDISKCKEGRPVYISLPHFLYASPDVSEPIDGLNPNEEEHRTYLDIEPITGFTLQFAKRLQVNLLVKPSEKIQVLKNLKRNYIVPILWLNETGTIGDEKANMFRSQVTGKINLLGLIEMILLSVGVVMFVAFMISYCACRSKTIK

## DWLKAFYDKVAEKLKEAFPDWAKAAYDKAAEKAKEAA [5A]
[1]
  IC50: 7.5 µM
  Ki: 1.45 µM
[2]
  Liver toxicity, serum transaminases: did not have liver toxicity
